# From paper PMC4212793 (ACS Nano, 2014)
# Tests used:
# [1] = PA-RGDS self-assembled under similar conditions; cited from earlier work
# [2] = tested on: neonatal rat cardiomyocytes (NRCMs); assay: Cytoprotection against H2O2 oxidative stress, Live/Dead staining; type: cell-based; settings: H2O2 200 μM, 2 h; p < 0.001; N = 3
# mESC-CMs = assay: Mouse myocardial infarction model, engraftment of DiI-labelled mESC-CMs; type: in vivo, athymic nude mice (Foxn1nu); settings: heart sections 4 weeks after MI; p < 0.05; N = 3
# Procedure, shortened: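 Male athymic nude mice (Foxn1nu) underwent MI by left anterior descending coronary artery ligation. Immediately after surgery, 2 × 105 CM-DiI-prelabelled mESC-derived CMs from one differentiation batch, alone or encapsulated in test gel, were injected intramyocardially through 30 G needles at two border-zone sites. PBS and gel-only groups served as controls. Frozen OCT heart sections were fixed in 4% paraformaldehyde before imaging.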
substance,measurement,setting,value
C16-GTAGLIGQRGDS [PA-RGDS],storage modulus (G′),[1],around 100 Pa
same,viability after H2O2 (Live/Dead staining) compared to NRCMs without encapsulation,[2],significantly improved viability
same,number of engrafted DiI-positive mESC-CMs at 4 weeks compared to mESC-CMs only,mESC-CMs,significantly higher
